Results of several laboratories.
Each line is one published result; the experiments were not run side by side.
Target: Serine/threonine-protein kinase 38-like (STK38L, Homo sapiens, UniProt Q9Y2H1)

Compound	read-out	mode	technique	cell line	concentration	measurement	value
CC/C(=N\NC(=O)NCc1cccc(O)c1)c1ccc(O)c(C)c1O	enzyme activity	inhibitor	–	–	0.1 µM	inhibition	19.5%
CN1CCC2(CC1)NC(=O)c1c(c3ccc(Cl)c(Cl)c3n1C)C2C#N (racemic)	thermal stability	–	DSF	–	10 µM	ΔTm	0 °C
CN(C(=O)c1ccccc1)c1cc(N(C)c2ccc3c(c2)CCc2ccc(C(=O)NCCN4CCOCC4)cc2C3=O)ccc1F	cell-free assay	–	competition with immobilised ligand	–	1 µM	remaining binding	47%
CCN1CCN(Cc2ccc(NC(=O)c3ccc(C)c(/C=C/c4cnc5[nH]ccc5c4OC)c3)cc2C(F)(F)F)CC1	target engagement in cells	inhibitor	chemoproteomics	A-375	50 nM	inhibition	-0.856%
CN(C)c1ncc(F)c(-c2cnn3ncccc23)n1	binding	–	–	–	1 µM	remaining binding	100%
Cn1c2c(c3ccccc31)C(C#N)C(C)(C)NC2=O (centres unmarked)	thermal stability	–	DSF	–	10 µM	ΔTm	0 °C
Cc1sc(C(=O)NC2COC2)cc1-n1cc(NC(=O)Nc2c(F)cccc2Cl)cn1	enzyme activity	inhibitor	–	–	10 µM	remaining activity	95.1%
Cn1c2c(Cl)c(Cl)ccc2c2cc[nH]c(=O)c21	thermal stability	–	DSF	–	10 µM	ΔTm	0 °C
CN(C)C(=O)Cn1cc(-c2nc([C@@](C)(c3ccc(-c4cnc(N)nc4)cc3)C3CC3)no2)cn1	binding	–	competition with immobilised ligand	–	1 µM	remaining binding	91%
Cn1c2c(Cl)c(Cl)ccc2c2cn[nH]c(=O)c21	thermal stability	–	DSF	–	10 µM	ΔTm	0.1 °C
CS(=O)(=O)N1CCCC(NC(=O)[C@H](CCC2CCCCC2)NC(=O)c2ccc(CNc3ncnc4c3nnn4-c3ccccc3)cc2)C1 (some centres unmarked)	binding	–	competition with immobilised ligand	–	1 µM	remaining binding	24%
CCC1(CC)NC(=O)c2c(c3ccc(Cl)c(Cl)c3n2C)C1C#N (centres unmarked)	thermal stability	–	DSF	–	10 µM	ΔTm	0 °C
O=C(Nc1cnn(-c2csc(C(=O)NC3COC3)c2)c1)Nc1ccccc1Cl	enzyme activity	inhibitor	–	–	5 µM	remaining activity	103%
Nc1ncnc2occ(-c3ccc(NC(=O)Nc4cc(C(F)(F)F)ccc4F)cc3)c12	cell-free assay	–	–	–	20 µM	remaining signal	17%
C[C@@H]1CN(c2cc(-c3nn(C)c4ccc(OC5(C)CC5)cc34)ncn2)C[C@H](C)O1	cell-free assay	–	competition with immobilised ligand	–	1 µM	remaining binding	72%
CCN1CCN(Cc2ccc(NC(=O)c3ccc(C)c(Oc4ccnc5[nH]ccc45)c3)cc2C(F)(F)F)CC1	target engagement in cells	inhibitor	chemoproteomics	Huh-7	1 µM	inhibition	-11.8%
Cc1c(C(=O)O)cc(-c2ccc(C3CCNCC3)cc2)c2ccc(-c3ccc(C(F)(F)F)cc3)cc12	binding	–	competition with immobilised ligand	–	1 µM	remaining binding	100%
Cn1c2c(c3ccc(Cl)c(Cl)c31)C(C#N)C1(CCOCC1)NC2=O (centres unmarked)	thermal stability	–	DSF	–	10 µM	ΔTm	-0.2 °C
NS(=O)(=O)c1cc(NC(=O)Cc2ccccc2)ccc1Oc1cccc(Cl)c1	cell-free assay	–	competition with immobilised ligand	–	1 µM	remaining binding	100%
COc1cc(-c2cc(-c3ccc(N4CCNCC4)cc3)cnc2C)cc(OC)c1OC	enzyme activity	inhibitor	–	–	0.1 µM	inhibition	0%
